# Reference: ChEMBL document CHEMBL4831540, “Discovery of Aficamten (CK-274), a Next-Generation Cardiac Myosin Inhibitor for the Treatment of Hypertrophic Cardiomyopathy” (J Med Chem, 2021)
# Key:
# [1] = (§1) Inhibition of full-length myosin ATPase activity in bovine cardiac myofibrils; format: subcellular, Bos taurus, Heart
# Procedure, shortened: (§2)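 Bovine cardiac myofibril ATPase assay run at a calcium level giving 75% of maximal activity.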
# Bos taurus = species: Bos taurus; test: as §1; format: subcellular; settings: Heart, Myofibril; procedure, shortened: as §2
# [2] = Plasma protein binding in rat plasma assessed as unbound concentration at 5 uM incubated for 6 hrs by HPLC analysis; format: ADME, cell-free
# [3] = Unbound clearance in Sprague-Dawley rat at 0.5 mg/kg; format: ADME, organism-based; settings: in vivo
# Procedure, shortened: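 Rat in vivo clearance at a 0.5 mg/kg dose was divided by the rat plasma free fraction to give unbound clearance.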
# [4] = Metabolic stability in rat liver microsomes assessed as intrinsic clearance measured upto 90mins by HPLC/MS/MS analysis; format: ADME, Microsome; settings: read-out: CLH
# [5] = Metabolic stability in human liver microsomes assessed as intrinsic clearance measured upto 90mins by HPLC/MS/MS analysis; format: ADME, Microsome; settings: read-out: CLH
# [6] = Plasma protein binding in human assessed as unbound fraction; format: ADME, cell-free
# [7] = Plasma protein binding in rat assessed as unbound fraction; format: ADME, cell-free
# [8] = Solubility of the compound at pH 6.8 by shake flask method; format: physicochemical; settings: buffer
# Procedure, shortened: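 Shake-flask solubility at pH 6.8; solid form not characterized.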
# [9] = Clearance in Sprague-Dawley rat at 1 mg/kg; settings: in vivo
# [10] = Clearance in Sprague-Dawley rat at 1 mg/kg; format: ADME, organism-based; settings: in vivo
# Procedure, shortened: (§3)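 Rat PK with iv and po administration at 1 mg/kg. Clearance and half-life came from the iv arm, and bioavailability from the iv/po comparison.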
# [11] = Half life in Sprague-Dawley rat at 1 mg/kg; format: ADME, organism-based; settings: in vivo; procedure, shortened: as §3
# [12] = Oral bioavailability in Sprague-Dawley rat at 2 mg/kg; format: ADME, organism-based; settings: in vivo
# Procedure, shortened: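 Multi-species PK study in male animals, n = 3 per group (dog IV arm n = 2). Iv and oral dosing with plasma concentration–time profiles yielding Cmax, tmax, AUC0–t, CL, Vss, t1/2 and F.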
# [13] = Bioavailability in Sprague-Dawley rat at 2 to 6 mg/kg, po and 1 mg/kg, iv; settings: in vivo
# [14] = Half life in human; format: ADME
# Rattus norvegicus [15] = test: Anti-hypertrophic cardiomyopathy in Sprague-Dawley rat assessed as reduction in fractional shortening at 4 mg/kg, po measured upto 24 hrs by echocardiography relative to control; format: functional; design: scale not given: the % may be the effect or the level left; settings: time hrs <=24
# Procedure, shortened: (§4)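 Normal Sprague–Dawley rats were given single oral doses of 0.5–4 mg/kg. Left ventricular dimensions and fractional shortening were measured by echocardiography at selected time points over 24 h, relative to vehicle treatment.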
# [16] = Ratio of IC50 to IC10 for anti-hypertrophic cardiomyopathy in po dosed Sprague-Dawley rat assessed as reduction in fractional shortening measured upto 24 hrs by echocardiography; format: functional; settings: time hrs <=24
# Procedure, shortened: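 Sprague–Dawley rats received single oral doses from 0.5 to 4 mg/kg. LV dimensions and fractional shortening were read by echocardiography at set times over 24 h, with blood drawn at each reading for compound level. Concentrations giving 50% and 10% FS reduction were derived, and their IC50/IC10 ratio was calculated.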
# Rattus norvegicus [17] = test: Anti-hypertrophic cardiomyopathy in po dosed Sprague-Dawley rat assessed as reduction in fractional shortening measured upto 24 hrs by echocardiography; format: functional, organism-based; procedure, shortened: as §4
# CYP3A4 = CYP3A4 (Homo sapiens, UniProt P08684); test: Induction of CYP3A4 in human hepatocytes assessed as mRNA expression incubated for 3 days by RT-RTPCR analysis; format: ADME, cell-based, Hepatocyte
# CYP3A4, sequence (P08684 whole entry): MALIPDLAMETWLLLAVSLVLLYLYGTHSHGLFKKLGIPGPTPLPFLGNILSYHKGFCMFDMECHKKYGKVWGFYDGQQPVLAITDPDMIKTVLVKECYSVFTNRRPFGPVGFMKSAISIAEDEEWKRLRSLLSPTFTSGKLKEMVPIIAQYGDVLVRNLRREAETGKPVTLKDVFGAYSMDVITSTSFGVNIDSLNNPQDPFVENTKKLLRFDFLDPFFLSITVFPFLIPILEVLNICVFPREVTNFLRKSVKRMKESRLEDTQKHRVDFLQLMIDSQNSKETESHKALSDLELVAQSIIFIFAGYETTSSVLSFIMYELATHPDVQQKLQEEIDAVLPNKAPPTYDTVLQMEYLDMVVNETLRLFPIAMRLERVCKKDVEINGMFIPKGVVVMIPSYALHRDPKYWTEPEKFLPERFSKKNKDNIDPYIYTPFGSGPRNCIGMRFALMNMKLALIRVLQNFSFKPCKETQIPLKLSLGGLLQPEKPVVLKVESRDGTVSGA
# Procedure, shortened: (§5)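 Cryopreserved plateable human primary hepatocytes from three separate donors were tested at concentrations up to 50 μM. The end point was CYP mRNA level, with induction judged against predetermined cutoff values (2-fold).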
# Cytochrome P450 2B6 = target: T1, Cytochrome P450 2B6 (Homo sapiens, UniProt P20813); test: Induction of CYP2B6 in human hepatocytes assessed as mRNA expression incubated for 3 days by RT-RTPCR analysis; format: ADME, cell-based; settings: hepatocyte; procedure, shortened: as §5
# T1 sequence (P20813 whole entry): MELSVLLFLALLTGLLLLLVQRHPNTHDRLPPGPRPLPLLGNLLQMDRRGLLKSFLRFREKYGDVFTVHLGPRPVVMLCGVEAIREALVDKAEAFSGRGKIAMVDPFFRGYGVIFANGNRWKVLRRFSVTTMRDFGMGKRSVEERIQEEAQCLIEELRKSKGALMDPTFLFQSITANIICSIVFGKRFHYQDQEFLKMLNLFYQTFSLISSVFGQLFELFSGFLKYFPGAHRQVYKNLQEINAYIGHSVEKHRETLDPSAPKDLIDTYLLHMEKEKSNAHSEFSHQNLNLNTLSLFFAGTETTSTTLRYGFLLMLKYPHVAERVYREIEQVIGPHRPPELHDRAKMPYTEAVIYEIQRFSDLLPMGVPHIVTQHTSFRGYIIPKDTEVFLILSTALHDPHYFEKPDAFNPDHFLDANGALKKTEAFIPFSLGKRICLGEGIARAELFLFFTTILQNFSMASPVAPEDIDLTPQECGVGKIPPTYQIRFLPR
# [18] = Bioavailability in Sprague-Dawley rat at 1 mg/kg, po or 1 mg/kg, iv; format: ADME, organism-based; settings: in vivo; procedure, shortened: as §3
IC50 [1] [µM],IC15 (Bos taurus) [µM],"fraction unbound at 6 h, 5 µM [2]",CLint scaled [4] [mL/min/kg],CLint scaled [5] [mL/min/kg],fraction unbound [7],SMILES,further results
19.1,3.5,,,,,CCc1nc(-c2ccc3c(c2)CCN3C(=O)Cc2ccccc2)no1,
> 39,> 39,,,,,CCc1nc(-c2ccc3c(c2)CCN3C(=O)NCc2ccccc2)no1,
> 39,> 39,,,,,CCc1nc(-c2ccc3c(c2)CCN3C(=O)CSc2ccccc2)no1,
> 39,,0.15,< 21,< 11,,Cc1nc(-c2ccc3c(c2)CC[C@@H]3NC(=O)c2cnn(C)c2)no1,CL free [3]: 395 mL/min/kg
2.4,,0.024,< 21,< 11,0.024,Cn1cc(C(=O)N[C@@H]2CCc3cc(-c4noc(C(F)F)n4)ccc32)cn1,fraction unbound [6]: 0.057; solubility thermodynamic [8]: 37 µM
> 39,> 39,,,,,CCc1nc(-c2ccc3c(c2)CCN3C(=O)Nc2ccccc2)no1,
1,,0.12,< 21,< 11,0.077,Cn1nnc(C(=O)N[C@@H]2CCc3cc(-c4noc(C5CC5)n4)ccc32)n1,clearance [9]: 5 mL/min/kg; clearance [10]: 5 mL/min/kg; half-life [11]: 17.8 h; bioavailability [12]: 100%
3.2,,,,,,Cn1cc(C(=O)N[C@@H]2CCc3cc(-c4noc(C5CCC5)n4)ccc32)cn1,solubility thermodynamic [8]: 14 µM
2.7,0.9,,,,,CCc1nc(-c2ccc3c(c2)CCN3C(=O)COc2ccccc2)no1,
> 39,1.3,,,,,CCc1nc(-c2ccc3c(c2)CCN3C(=O)OCc2ccccc2)no1,
0.9,,0.29,< 21,< 11,0.11,CCc1nc(-c2ccc3c(c2)CC[C@H]3NC(=O)c2nnn(C)n2)no1,bioavailability [13]: 53%; clearance [9]: 20 mL/min/kg; clearance [10]: 20 mL/min/kg; half-life [11]: 6.3 h
6.8,,0.082,< 21,< 11,0.082,COCc1nc(-c2ccc3c(c2)CC[C@H]3NC(=O)c2cnn(C)c2)no1,fraction unbound [6]: 0.12; solubility thermodynamic [8]: 63 µM
2.7,,,,,0.042,Cn1cc(C(=O)N[C@@H]2CCc3cc(-c4noc(C5CC5)n4)ccc32)cn1,fraction unbound [6]: 0.056; solubility thermodynamic [8]: 33 µM
,,,,,,CC(C)n1c(=O)cc(N[C@@H](C)c2ccccc2)[nH]c1=O [MAVACAMTEN],"half-life [14]: 216 h; Activity (Rattus norvegicus [15]): 80%; Ratio [16]: 2.8; IC10 (Rattus norvegicus [17]; Rattus norvegicus, Sprague-Dawley, 24 h): 0.6 µM; IC50 (Rattus norvegicus [17]; time hrs <=24): 1.7 µM; EC50 at 3 days (CYP3A4): 2.2 µM; EC50 (Cytochrome P450 2B6): 5.1 µM"
> 39,3.4,,,,,CCc1nc(-c2ccc3c(c2)CCN3CCc2ccccc2)no1,
> 39,> 39,,,,,CCc1nc(-c2ccc3c(c2)CCN3C(=O)CCc2ccccc2)no1,
4.4,,0.065,< 21,< 11,0.065,Cc1nc(-c2ccc3c(c2)CC[C@H]3NC(=O)c2cnn(C)c2)no1,fraction unbound [6]: 0.14; CL free [3]: 32.3 mL/min/kg; solubility thermodynamic [8]: 86 µM
> 39,> 39,,,,,CCc1nc(-c2ccc3c(c2)CCN3C(=O)c2ccccc2)no1,
1.8,,0.092,24,< 11,0.046,CCc1nc(-c2ccc3c(c2)CC[C@H]3NC(=O)c2cc(C)ncn2)no1,bioavailability [18]: 26%; clearance [9]: 20 mL/min/kg; clearance [10]: 20 mL/min/kg; half-life [11]: 5.9 h
1.1,,0.2,66,< 11,0.2,CCc1nc(-c2ccc3c(c2)CC[C@H]3NC(=O)c2cn[nH]c2)no1,bioavailability [18]: 10%; clearance [9]: 63 mL/min/kg; clearance [10]: 63 mL/min/kg; half-life [11]: 1.4 h
